{
  "source": "ChEMBL document CHEMBL4011639",
  "about": "“Discovery of Novel Nucleotide Prodrugs with Improved Potency Against HCV Variants Carrying NS5B S282T Mutation” (J Med Chem, 2017)",
  "key": {"[1]": {"experiment": "Drug metabolism in human HuH7 cells assessed as carboxylesterase-mediated (S)-2-((S)-(((2R,3R,4R,5R)-5-(4-amino-2-oxopyrimidin-1(2H)-yl)-4-fluoro-3-hydroxy-4-methyltetrahydrofuran-2-yl)methoxy)(hydroxy)phosphoryloxy)propanoic acid metabolite formation at 50 uM after 24 hrs by LC/MS/MS analysis", "assay_type": "ADME, cell-based", "method_in_brief": "(§1)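 Huh-7 cells plated at 0.35 million/mL in DMEM with 10% FBS (about 1 million per well at dosing) and grown 18 h. At each time point cells were washed with cold saline and lysed in methanol with internal standard. Semiquantified by LC/MS/MS MRM as Δ mean peak-area ratio relative to t0.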"}, "[2]": {"molecular_target": "Adenosine 5'-monophosphoramidase HINT1 (Homo sapiens, UniProt P49773)", "sequence (P49773 whole entry)": "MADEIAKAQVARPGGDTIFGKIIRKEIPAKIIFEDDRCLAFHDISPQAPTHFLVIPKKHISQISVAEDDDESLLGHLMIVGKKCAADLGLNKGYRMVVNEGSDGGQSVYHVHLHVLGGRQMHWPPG", "experiment": "Drug metabolism in human HuH7 cells assessed as HINT1-mediated ((2R,3R,4R,5R)-5-(4-butyramido-2-oxopyrimidin-1(2H)-yl)-4-fluoro-3-hydroxy-4-methyltetrahydrofuran-2-yl)methyl dihydrogen phosphate metabolite formation at 50 uM after 48 hrs by LC/MS/MS analysis", "assay_type": "ADME, cell-based", "method_in_brief": "as §1"}, "[3]": {"experiment": "AUC (0 to infinity) in Beagle dog at 150 mg/kg, administered via oral gavage measured up to 24 hrs post dose by LC/MS/MS analysis", "assay_type": "ADME, organism-based, Canis lupus familiaris", "design": "dose 150 mg/kg, route oral, time infinity", "details": "in vivo", "method_in_brief": "(§2)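 Beagle dogs, 3 per sex, given a single oral gavage dose of 150 mg/kg in 20% w/v hydroxypropyl-β-cyclodextrin in water, 2.5 mL/kg. K2EDTA blood taken by venipuncture at 0.5, 0.75, 1, 2, 4, 6, 8, 12 and 24 h. Plasma extracted with ice-cold acetonitrile, then LC/MS/MS in positive MRM mode with zolpidem as internal standard. Noncompartmental analysis; mean ± SD.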"}, "[4]": {"experiment": "Half life in Beagle dog at 150 mg/kg, administered via oral gavage measured up to 24 hrs post dose by LC/MS/MS analysis", "assay_type": "ADME, organism-based, Canis lupus familiaris", "details": "in vivo", "method_in_brief": "as §2"}, "Mus musculus [5]": {"system": "Mus musculus", "experiment": "Subacute toxicity in ICR mouse assessed as effect on tubules at 100 to 1000 mg/kg, administered once a day via oral gavage for 14 days by hematoxylin/eosin-staining based microscopic analysis", "assay_type": "organism-based", "details": "in vivo, 336 h", "method_in_brief": "(§3)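 Same 14-day daily oral gavage design as the subacute study (ICR mice, 5 per sex per group, 100/500/1000 mg/kg or vehicle). Liver and kidney taken after anesthesia on day 15, processed routinely, cut as 5 μm paraffin sections, stained with hematoxylin and eosin and examined microscopically.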"}, "Mus musculus [6]": {"system": "Mus musculus", "experiment": "Subacute toxicity in ICR mouse assessed as effect on appearance of hepatocytes at 100 to 1000 mg/kg, administered once a day via oral gavage for 14 days by hematoxylin/eosin-staining based microscopic analysis", "assay_type": "organism-based", "details": "in vivo, 336 h", "method_in_brief": "as §3"}, "Mus musculus [7]": {"system": "Mus musculus", "experiment": "Subacute toxicity in ICR mouse assessed as macroscopic pathologic findings at 100 to 1000 mg/kg, administered once a day via oral gavage for 14 days", "assay_type": "organism-based", "details": "in vivo, 336 h", "method_in_brief": "(§4)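 ICR mice, 22−25 g, 5 per sex per group, gavaged daily for 14 days at 100, 500 or 1000 mg/kg in 30% PEG400/30% Tween 20/20% corn oil/20% water, with a vehicle control group. Observed daily for body weight change, skin and fur, inflammation and necrosis. Animals anesthetized on day 15; organ weights (liver, kidney) taken. Serum SGOT/SGPT compared with controls.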"}, "[8]": {"experiment": "Drug metabolism in human HuH7 cells assessed as carboxylesterase-mediated (S)-2-((S)-(((2R,3R,4R,5R)-5-(4-amino-2-oxopyrimidin-1(2H)-yl)-4-fluoro-3-hydroxy-4-methyltetrahydrofuran-2-yl)methoxy)(hydroxy)phosphoryloxy)propanoic acid metabolite formation at 50 uM after 48 hrs by LC/MS/MS analysis", "assay_type": "ADME, cell-based", "method_in_brief": "as §1"}, "Mus musculus [9]": {"system": "Mus musculus", "experiment": "Subacute toxicity in ICR mouse assessed as mortality at 100 to 1000 mg/kg, administered once a day via oral gavage for 14 days", "assay_type": "organism-based", "details": "in vivo, 336 h", "method_in_brief": "as §4"}, "[10]": {"experiment": "Acute toxicity in ICR mouse administered as a single dose via oral gavage and observed over 14 days", "details": "in vivo"}, "Mus musculus [11]": {"system": "Mus musculus", "experiment": "Subacute toxicity in ICR mouse assessed as body weight loss at 100 to 1000 mg/kg, administered once a day via oral gavage for 14 days", "assay_type": "organism-based", "details": "in vivo, 336 h", "method_in_brief": "as §4"}, "Mus musculus [12]": {"system": "Mus musculus", "experiment": "Subacute toxicity in ICR mouse assessed as weight change in liver at 100 to 1000 mg/kg, administered once a day via oral gavage for 14 days", "assay_type": "organism-based", "details": "in vivo, 336 h", "method_in_brief": "as §4"}, "[13]": {"experiment": "AUClast in Beagle dog at 150 mg/kg, administered via oral gavage measured up to 24 hrs post dose by LC/MS/MS analysis", "assay_type": "ADME, organism-based, Canis lupus familiaris", "design": "dose 150 mg/kg, time < 24 hr, route oral", "details": "in vivo", "method_in_brief": "as §2"}, "[14]": {"experiment": "Inhibition of wild type NS5B in HCV genotype 1b replicon expressed in human HuH7 cells after 72 hrs by bright Glo-luciferase reporter gene assay", "assay_type": "cell-based, Hepatitis C virus subtype 1b", "details": "Hepatitis C virus, Huh-7, 72 h", "method_in_brief": "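Huh7 cells carrying HCV genotype 1b replicon, 8000 per well, in duplicate 3-fold dilution series with 0.5% DMSO final; 72 h at 37 °C, 5% CO2. Viability read by Cell Titer-Fluor fluorescence after 5 min; replicon inhibition read by Bright-Glo luciferase luminescence in the same wells. EC50 and CC50 come from curve fitting.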"}, "Mus musculus [15]": {"system": "Mus musculus", "experiment": "Subacute toxicity in ICR mouse assessed as clinical signs of toxicity at 100 to 1000 mg/kg, administered once a day via oral gavage for 14 days", "assay_type": "organism-based", "details": "in vivo, 336 h", "method_in_brief": "as §4"}, "[16]": {"experiment": "Drug metabolism in human HuH7 cells assessed as carboxylesterase-mediated (S)-isopropyl 2-((S)-(((2R,3R,4R,5R)-5-(4-amino-2-oxopyrimidin-1(2H)-yl)-4-fluoro-3-hydroxy-4-methyltetrahydrofuran-2-yl)methoxy)(phenoxy)phosphoryloxy)propanoate metabolite formation at 50 uM after 48 hrs by LC/MS/MS analysis", "assay_type": "ADME", "details": "cell-based", "method_in_brief": "as §1"}, "[17]": {"experiment": "Half life in human plasma […] by LC/MS/MS analysis", "assay_type": "ADME, cell-free", "method_in_brief": "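Pooled human plasma adjusted to pH 7.4 and prewarmed, then spiked to 2 μM final from a 200 μM DMSO working solution, in duplicate. Sampled at 0, 10, 30, 60 and 120 min and quenched with acetonitrile containing tolbutamide and buspirone. LC/MS/MS (MRM) peak area ratios; ke from linear regression of the initial linear phase, t1/2 = ln2/ke.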"}, "[18]": {"experiment": "Cmax in Beagle dog at 150 mg/kg, administered via oral gavage measured up to 24 hrs post dose by LC/MS/MS analysis", "assay_type": "ADME, organism-based, Canis lupus familiaris", "design": "dose 150 mg/kg, route oral", "details": "in vivo", "method_in_brief": "as §2"}, "Mus musculus [19]": {"system": "Mus musculus", "experiment": "Acute toxicity in ICR mouse assessed as body weight loss at 150 to 1800 mg/kg, administered via oral gavage measured once a day over 14 days", "assay_type": "organism-based", "details": "in vivo, 336 h", "method_in_brief": "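ICR mice, 22−25 g, 5 per sex per group. Single oral gavage at 150, 500, 1200 or 1800 mg/kg in vehicle of 30% PEG400/30% Tween 20/20% corn oil/20% water, with a vehicle control. Mortality, morbidity, clinical signs and body weight change recorded once daily for 14 days.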"}, "[20]": {"system": "Hepatitis C virus subtype 1b", "experiment": "Ratio of EC50 for HCV genotype 1b replicon NS5B S282T mutant to EC50 for wild type HCV genotype 1b replicon NS5B", "method_in_brief": "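Huh7 cells carrying wild-type or S282T mutant HCV genotype 1b replicon, 8000 cells per well, exposed to 3-fold compound dilution series (0.5% DMSO final, duplicates) for 72 h at 37 °C, 5% CO2. Replicon activity read by Bright-Glo luciferase luminescence. EC50 averaged from duplicate determinations; ratio taken as S282T EC50 over wild-type EC50.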"}, "Mus musculus [21]": {"system": "Mus musculus", "experiment": "Subacute toxicity in ICR mouse assessed as effect on glomerulus at 100 to 1000 mg/kg, administered once a day via oral gavage for 14 days by hematoxylin/eosin-staining based microscopic analysis", "assay_type": "organism-based", "details": "in vivo, 336 h", "method_in_brief": "as §3"}},
  "data": [
    {"molecule": "CCCC(=O)Nc1ccn([C@@H]2O[C@H](CO[P@@](=O)(N[C@@H](C)C(=O)OC(C)C)Oc3ccccc3)[C@@H](O)[C@@]2(C)F)c(=O)n1", "values": [
      {"measurement": "Drug metabolism", "setting": "[1]", "result": "Metabolite_Detected"},
      {"measurement": "Drug metabolism", "setting": "[2]", "result": "Metabolite_Notdetected"},
      {"measurement": "AUC(0-inf)", "setting": "[3]", "result": 411, "unit": "ng·h/mL"},
      {"measurement": "half-life", "setting": "[4]", "result": 14.2, "unit": "h"},
      {"measurement": "Activity", "setting": "Mus musculus [5]", "result": "Non-Toxic"},
      {"measurement": "Activity", "setting": "Mus musculus [6]", "result": "Non-Toxic"},
      {"measurement": "Activity", "setting": "Mus musculus [7]", "result": "Non-Toxic"},
      {"measurement": "Drug metabolism", "setting": "[8]", "result": "Metabolite_Detected"},
      {"measurement": "Activity", "setting": "Mus musculus [9]", "result": "Non-Toxic"},
      {"measurement": "NOAEL at 336 h", "setting": "[10]", "result": "> 1800", "unit": "mg/kg"},
      {"measurement": "Activity", "setting": "Mus musculus [11]", "result": "Non-Toxic"},
      {"measurement": "Activity", "setting": "Mus musculus [12]", "result": "Non-Toxic"},
      {"measurement": "AUC(0-t) at 24 h", "setting": "[13]", "result": 248, "unit": "ng·h/mL"},
      {"measurement": "EC50", "setting": "[14]", "result": 240, "unit": "nM"},
      {"measurement": "Activity", "setting": "Mus musculus [15]", "result": "Non-Toxic"},
      {"measurement": "Drug metabolism", "setting": "[16]", "result": "Metabolite_Detected"},
      {"measurement": "half-life", "setting": "[17]", "result": "> 3.85", "unit": "h"},
      {"measurement": "Cmax", "setting": "[18]", "result": 51.3, "unit": "ng/mL"},
      {"measurement": "Activity", "setting": "Mus musculus [19]", "result": "Non-Toxic"},
      {"measurement": "Ratio EC50", "setting": "[20]", "result": 3.2},
      {"measurement": "Activity", "setting": "Mus musculus [21]", "result": "Non-Toxic"}
    ]}
  ]
}
